Assay results taken from ChEMBL document CHEMBL1128460, “Design, synthesis, and structure-activity relationships of a new series of alpha-adrenergic agonists: spiro[(1,3-diazacyclopent-1-ene)-5,2'-(1',2',3',4'- tetrahydronaphthalene)]” (J Med Chem, 1995).

Legend:
Canis familiaris [1] = organism: Canis familiaris; assay: Maximal contractile response obtained with the agonist (expressed as a percentage of the maximal contraction to phenylephrine in the dog saphenous vein); format: functional, Canis lupus familiaris
Summary of the method: (§1)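 Vessel segments from mongrel dogs (15–25 kg) anesthetized with pentobarbital (30 mg/kg iv), mounted for isometric tension in physiological saline. Equilibrated 90 min with bath changes every 30 min, rauwolscine (10^-7 M) present throughout. Primed with KCl (100 mM), then phenylephrine (1 µM). Agonist concentration–response curves run at half-log steps, giving EC50 (µM) and Emax as % of phenylephrine maximum; mean ±SD.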

[2] = biological target: T1, Adrenergic receptor alpha (Rattus norvegicus) (UniProt P15823+P23944+P43140+P22086+P19328+P22909); assay: Alpha adrenergic activity was evaluated as concentration (iv) which increases the arterial pressure by 20 mmHg in the pithed rat; format: functional, organism-based; conditions: Artery
[3] = biological target: T1, Adrenergic receptor alpha (Rattus norvegicus); assay: Alpha adrenergic activity was evaluated as maximal pressure response caused by agonist, expressed in mmHg (the maximum obtained with phenylephrine is 150 mmHg).; format: functional
[4] = ratio of C20 obtained in the absence or presence of [C20 (1 mg of yohimbine.) / C20 (control)]; format: functional
Summary of the method: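 Pithed rat arterial pressure assay with tertatolol (100 mg/kg) pretreatment, then yohimbine (1 mg/kg) 10 min later. Cumulative iv agonist doses given at 20 s intervals after a further 10 min, C20 (+20 mmHg dose) obtained. Ratio expressed as C20(yohimbine)/C20(control); 3–6 determinations.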

[5] = ratio of C20 obtained in the absence or presence of [C20 ( 0.1 mg of prazosin ) / C20 (control)]; format: functional
Summary of the method: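 Pithed rats pretreated with tertatolol (100 mg/kg), then 10 min later with prazosin (100 µg/kg). Cumulative iv agonist doses given another 10 min later at 20 s intervals. Arterial pressure recorded, C20 (dose giving +20 mmHg) determined. Ratio calculated as C20(prazosin)/C20(control); 3–6 determinations.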

Canis familiaris [6] = organism: Canis familiaris; assay: Maximal contractile response obtained with the agonist (expressed as a percentage of the maximal contraction to phenylephrine in the dog femoral artery); format: functional, Canis lupus familiaris; summary of the method: as §1
Canis familiaris [7] = organism: Canis familiaris; assay: Effective concentration for the agonist in the isolated blood vessel using in vitro femoral artery; format: functional; conditions: Canis lupus familiaris; summary of the method: as §1
[8] = Ratio of C20 (pithed rat) to that of EC50 (saphenous vein); format: functional
Canis familiaris [9] = organism: Canis familiaris; assay: Effective concentration for the agonist in the isolated blood vessel using in vitro saphenous vein; format: functional; conditions: Canis lupus familiaris; summary of the method: as §1
[10] = biological target: T2, Adrenergic receptor alpha-1 (Rattus norvegicus, UniProt P15823+P23944+P43140); assay: Displacement of [3H]prazosin from rat cortex Alpha-1 adrenergic receptor
T2 sequence (P15823 whole entry): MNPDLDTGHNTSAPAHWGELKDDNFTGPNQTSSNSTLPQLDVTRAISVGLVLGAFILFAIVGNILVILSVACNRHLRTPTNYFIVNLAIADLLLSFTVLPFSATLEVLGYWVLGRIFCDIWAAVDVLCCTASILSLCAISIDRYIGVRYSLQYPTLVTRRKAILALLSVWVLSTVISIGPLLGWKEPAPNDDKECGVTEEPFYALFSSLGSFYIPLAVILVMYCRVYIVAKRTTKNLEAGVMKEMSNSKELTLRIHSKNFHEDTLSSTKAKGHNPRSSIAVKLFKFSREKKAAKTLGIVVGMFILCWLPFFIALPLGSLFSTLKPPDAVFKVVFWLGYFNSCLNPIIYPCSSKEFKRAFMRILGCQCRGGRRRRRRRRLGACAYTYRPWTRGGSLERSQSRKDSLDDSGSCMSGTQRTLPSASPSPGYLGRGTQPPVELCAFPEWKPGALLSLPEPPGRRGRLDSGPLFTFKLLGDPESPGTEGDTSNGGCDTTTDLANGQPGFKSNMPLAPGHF
T2 sequence (P23944 whole entry): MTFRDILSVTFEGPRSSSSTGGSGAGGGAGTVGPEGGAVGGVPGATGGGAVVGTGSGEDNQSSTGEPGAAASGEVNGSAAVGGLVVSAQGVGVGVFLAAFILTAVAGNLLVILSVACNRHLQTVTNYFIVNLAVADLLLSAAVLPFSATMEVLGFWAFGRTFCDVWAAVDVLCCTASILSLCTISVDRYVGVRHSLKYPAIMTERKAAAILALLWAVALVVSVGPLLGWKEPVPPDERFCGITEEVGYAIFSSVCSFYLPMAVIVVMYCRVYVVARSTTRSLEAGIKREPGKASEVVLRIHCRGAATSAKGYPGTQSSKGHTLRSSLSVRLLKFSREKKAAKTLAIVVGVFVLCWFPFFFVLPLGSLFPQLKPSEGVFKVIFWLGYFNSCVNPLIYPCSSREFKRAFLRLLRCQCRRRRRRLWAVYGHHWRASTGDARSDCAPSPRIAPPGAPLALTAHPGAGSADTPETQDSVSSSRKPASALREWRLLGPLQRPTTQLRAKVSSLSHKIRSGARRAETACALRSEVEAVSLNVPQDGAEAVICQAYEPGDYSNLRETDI
T2 sequence (P43140 whole entry): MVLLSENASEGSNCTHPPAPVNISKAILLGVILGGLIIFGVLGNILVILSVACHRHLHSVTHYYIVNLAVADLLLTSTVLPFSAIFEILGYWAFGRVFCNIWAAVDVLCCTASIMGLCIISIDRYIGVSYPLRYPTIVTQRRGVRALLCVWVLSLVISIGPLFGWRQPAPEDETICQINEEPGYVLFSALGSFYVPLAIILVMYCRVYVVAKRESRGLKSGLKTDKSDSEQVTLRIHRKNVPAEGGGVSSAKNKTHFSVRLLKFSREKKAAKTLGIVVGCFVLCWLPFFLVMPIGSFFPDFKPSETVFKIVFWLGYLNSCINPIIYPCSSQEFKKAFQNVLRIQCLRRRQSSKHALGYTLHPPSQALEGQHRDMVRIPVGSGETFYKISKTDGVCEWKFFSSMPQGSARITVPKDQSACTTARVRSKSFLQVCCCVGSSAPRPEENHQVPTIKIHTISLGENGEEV
Summary of the method: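 Rat cortex membranes labelled with [3H]prazosin (0.3 nM), nonspecific binding with prazosin (10 µM). Nine drug concentrations spanning 3 log units, IC50 by log-probit analysis. Ki by Cheng–Prusoff using Kd from Scatchard saturation. At least three independent experiments in duplicate.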

[11] = biological target: T3, Alpha-2A adrenergic receptor (Homo sapiens, UniProt P08913); assay: Binding affinity towards Alpha-2A adrenergic receptor in human platelets using [3H]RX-821002 as radioligand
T3 sequence (P08913 whole entry): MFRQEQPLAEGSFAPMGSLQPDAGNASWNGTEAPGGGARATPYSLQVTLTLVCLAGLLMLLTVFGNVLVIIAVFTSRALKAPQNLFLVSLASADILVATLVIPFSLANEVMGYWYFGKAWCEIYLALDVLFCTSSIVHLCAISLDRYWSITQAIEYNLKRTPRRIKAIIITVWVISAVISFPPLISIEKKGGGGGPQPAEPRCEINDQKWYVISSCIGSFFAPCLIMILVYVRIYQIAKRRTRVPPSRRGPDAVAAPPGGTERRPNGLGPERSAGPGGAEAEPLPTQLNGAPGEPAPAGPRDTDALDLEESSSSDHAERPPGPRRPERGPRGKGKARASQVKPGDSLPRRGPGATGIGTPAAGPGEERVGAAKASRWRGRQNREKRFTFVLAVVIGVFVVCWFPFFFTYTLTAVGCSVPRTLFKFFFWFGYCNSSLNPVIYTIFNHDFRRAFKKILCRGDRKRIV
Summary of the method: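 Human platelet membranes with [3H]RX821002 (1.5 nM), nonspecific binding with phentolamine (10 µM). Displacement at nine concentrations spanning 3 orders of magnitude, IC50 by log-probit analysis, converted to Ki using Scatchard Kd. ≥3 independent duplicate experiments.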

[12] = biological target: T4, Alpha-2B adrenergic receptor (Rattus norvegicus, UniProt P19328); assay: Binding affinity towards Alpha-2B adrenergic receptor in neonatal rat lung using [3H]-RX-821002 as radioligand
T4 sequence (P19328 whole entry): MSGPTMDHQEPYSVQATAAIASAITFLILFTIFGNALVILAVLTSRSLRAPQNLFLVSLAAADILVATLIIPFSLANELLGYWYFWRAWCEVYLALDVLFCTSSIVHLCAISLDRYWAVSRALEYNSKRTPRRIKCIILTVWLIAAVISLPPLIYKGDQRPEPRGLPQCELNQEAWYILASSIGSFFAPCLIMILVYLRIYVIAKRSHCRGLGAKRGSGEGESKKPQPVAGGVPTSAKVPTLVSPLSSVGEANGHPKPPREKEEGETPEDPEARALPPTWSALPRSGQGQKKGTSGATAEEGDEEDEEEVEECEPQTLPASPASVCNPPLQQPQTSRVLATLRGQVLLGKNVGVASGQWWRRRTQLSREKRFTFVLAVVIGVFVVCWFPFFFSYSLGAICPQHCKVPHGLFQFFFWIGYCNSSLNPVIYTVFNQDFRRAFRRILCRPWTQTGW
Summary of the method: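 Neonatal rat lung membranes with [3H]RX821002 (0.5 nM), nonspecific binding with phentolamine (10 µM). Nine concentrations over 3 log units, IC50 by log-probit, Ki by Cheng–Prusoff with Scatchard-derived Kd. ≥3 independent experiments in duplicate.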

[13] = Ratio of C20 (pithed rat) to that of EC50(saphenous vein); format: functional

Structure (SMILES)	C20 [2] [µg/kg]	Max [3] [mmHg]	EC50 (Canis familiaris [7]) [nM]	EC50 (Canis familiaris [9]) [nM]	Ki [10] [nM]	Ki [11] [nM]	Ki [12] [nM]	Emax (Canis familiaris [1])	Ratio [4]	Ratio [5]	Emax (Canis familiaris [6])	Ratio [8]	Ratio [13]
CN1C=NCC12CCc1ccccc1C2 (stereo unspecified)	675	73						0	1.9	1.55	0		
CC1=NCC2(CCc3ccccc3C2)N1C (stereo unspecified)	1060	73						0	1.1	1	0		
C1=NCC2(CCc3cc4c(cc3C2)CCC4)N1 (stereo unspecified)	74	68		70				17	5	1.1	0		1057

Now from value to molecule, other results behind:

C20 [2] [µg/kg]	Max [3] [mmHg]	EC50 (Canis familiaris [7]) [nM]	EC50 (Canis familiaris [9]) [nM]	Ki [10] [nM]	Ki [11] [nM]	Ki [12] [nM]	Structure (SMILES)	Emax (Canis familiaris [1])	Ratio [4]	Ratio [5]	Emax (Canis familiaris [6])	Ratio [8]	Ratio [13]
8	111	74000	260	1000	7	50	Cc1ccc2c(c1)CC1(CC2)CN=CN1 (stereo unspecified)	64			5	31	
4	120	7500	1300	14400	34	275	C1=NCC2(CCc3ccccc3C2)N1 (stereo unspecified)	99	5.3	2	19		
